In brackets after ≈: the same amount, converted by molar mass.
Key:
[1] = tested on: Mycobacterium tuberculosis; experiment: Antimycobacterial activity against Mycobacterium tuberculosis H37Rv ATCC 27294 assessed as inhibition of bacterial growth under GAST medium condition after 7 to 14 days by broth microdilution method; assay type: functional; conditions: time 7-14 day
Procedure, shortened: (§1)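 Mtb H37Rv ATCC 27294 by broth microdilution in GAST or 7H9 base with 5 g/L BSA fraction V, 0.8 g/L NaCl and 0.05% tyloxapol. Carbon source was 20 mM glycerol/10 mM glucose or 0.05 mM sodium palmitate. Compounds came from DMSO stocks with DMSO-only controls. Inoculum was 10⁴-10⁵ cells; growth was read at 7 and 14 days. MIC is the concentration giving >99% growth inhibition; runs were in triplicate.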

[2] = tested on: Mycobacterium tuberculosis; experiment: Antimycobacterial activity against Mycobacterium tuberculosis H37Rv ATCC 27294 assessed as inhibition of bacterial growth under 7H9 medium condition after 7 to 14 days by broth microdilution method; assay type: functional; conditions: time 7-14 day; procedure, shortened: as §1
[3] = tested on: Mycobacterium tuberculosis; experiment: Antimycobacterial activity against Mycobacterium tuberculosis H37Rv ATCC 27294 assessed as inhibition of bacterial growth under 7H9 medium condition after 7 to 14 days in presence of palmitate by broth microdilution method; assay type: functional; conditions: time 7-14 day; procedure, shortened: as §1
[4] = target: T1, Medium/long-chain-fatty-acid--CoA/3-oxocholest-4-en-26-oate--CoA ligase (Mycobacterium tuberculosis, UniProt P9WQ51); experiment: Inhibition of Mycobacterium tuberculosis H37Rv FACL19 Spectra expressed in Escherichia coli BL21(DE3) cells assessed as cleavage of MEsG by spectroscopic analysis; conditions: read-out: Ki(app)
T1 sequence (P9WQ51 whole entry): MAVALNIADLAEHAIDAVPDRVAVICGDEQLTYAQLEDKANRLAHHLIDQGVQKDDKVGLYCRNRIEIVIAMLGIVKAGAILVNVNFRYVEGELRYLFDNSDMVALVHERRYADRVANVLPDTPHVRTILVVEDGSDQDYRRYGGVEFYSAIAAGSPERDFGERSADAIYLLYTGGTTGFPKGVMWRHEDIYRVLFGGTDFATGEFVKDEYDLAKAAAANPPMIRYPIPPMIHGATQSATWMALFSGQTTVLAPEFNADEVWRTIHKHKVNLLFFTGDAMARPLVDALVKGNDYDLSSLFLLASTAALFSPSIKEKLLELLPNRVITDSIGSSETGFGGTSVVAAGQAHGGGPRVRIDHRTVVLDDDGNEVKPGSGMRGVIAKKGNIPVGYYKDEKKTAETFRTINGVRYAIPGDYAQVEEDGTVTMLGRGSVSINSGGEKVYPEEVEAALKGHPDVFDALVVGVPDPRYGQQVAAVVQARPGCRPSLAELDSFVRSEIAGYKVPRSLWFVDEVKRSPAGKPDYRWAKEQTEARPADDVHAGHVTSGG
Procedure, shortened: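 FACL19 (0.167 μM) with 250 μM dodecanoic acid in a coupled MesG assay with pyrophosphatase and nucleoside phosphorylase. Buffer was 50 mM Tris·HCl pH 8.0 with 2.5 mM ATP, 5 mM MgCl₂, 0.5 mM DTT and 150 mM hydroxylamine. Apparent Ki came from a Morrison tight-binding fit.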

[5] = target: T2, Long-chain-fatty-acid--AMP ligase FadD28 (Mycobacterium tuberculosis, UniProt P9WQ59); experiment: Inhibition of Mycobacterium tuberculosis H37Rv FAAL28 Spectra expressed in Escherichia coli BL21(DE3) cells assessed as cleavage of MEsG by spectroscopic analysis; conditions: read-out: Ki(app)
T2 sequence (P9WQ59 whole entry): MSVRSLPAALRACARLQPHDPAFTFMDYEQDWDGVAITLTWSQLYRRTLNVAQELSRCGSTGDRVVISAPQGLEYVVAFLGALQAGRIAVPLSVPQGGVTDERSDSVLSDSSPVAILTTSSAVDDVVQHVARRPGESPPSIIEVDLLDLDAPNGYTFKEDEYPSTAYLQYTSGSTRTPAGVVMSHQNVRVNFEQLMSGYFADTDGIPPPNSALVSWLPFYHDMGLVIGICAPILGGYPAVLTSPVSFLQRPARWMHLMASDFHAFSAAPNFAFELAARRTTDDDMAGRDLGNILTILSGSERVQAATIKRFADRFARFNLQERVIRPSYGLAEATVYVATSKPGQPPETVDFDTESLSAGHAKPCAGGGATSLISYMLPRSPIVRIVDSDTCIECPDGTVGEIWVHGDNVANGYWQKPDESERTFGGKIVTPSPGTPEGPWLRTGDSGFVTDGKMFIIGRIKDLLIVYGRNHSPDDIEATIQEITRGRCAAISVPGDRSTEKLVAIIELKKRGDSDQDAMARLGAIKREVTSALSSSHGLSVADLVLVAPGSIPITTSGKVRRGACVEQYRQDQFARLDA
Procedure, shortened: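 Coupled continuous assay with pyrophosphatase (0.04 U) and nucleoside phosphorylase (0.1 U), using 0.45 μM FAAL28 and 33 μM tetradecanoic acid. Buffer was 50 mM Tris·HCl pH 8.0 with 2.5 mM ATP, 5 mM MgCl₂, 0.5 mM DTT, 150 mM hydroxylamine and 0.2 mM MesG. Apparent Ki came from a Morrison equation fit.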

[6] = tested on: Vero; experiment: Cytotoxicity against African green monkey Vero cells assessed as reduction in cell viability after 72 hrs by MTT assay; assay type: cell-based; conditions: Chlorocebus sabaeus
Procedure, shortened: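 Vero cells were seeded at (2.5–5.0) × 10⁴ per well in MEM with 5% FBS and penicillin/streptomycin. Compounds were added from 20 mM DMSO stocks to a final 100 μM. Controls were 0.5% and 50% DMSO, all in triplicate. After 72 h at 37 °C in 5% CO₂, cells got 1 mg/mL MTT for 3 h. Formazan was dissolved in isopropanol and read at 570/650 nm, with viability expressed relative to DMSO control.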

Structure (SMILES) | MIC [1] | MIC [2] | MIC [3] | Ki [4] | Ki [5] | IC50 [6]
CCCCOCCOCCOCC(=O)NS(=O)(=O)OC[C@H]1O[C@@H](n2cnc3c(N)ncnc32)[C@H](O)[C@@H]1O | 6.25 µM (≈ 3.43 µg/mL) | > 100 µM | > 100 µM | > 100 µM | > 100 µM | 16 µM
Nc1ncnc2c1ncn2[C@@H]1O[C@H](COS(=O)(=O)NC(=O)CCCCCCCCCCOc2ccccc2Cl)[C@@H](O)[C@H]1O | > 50 µM |  |  | > 100 µM | 3.6 µM | 
C#CCCCCCCCCC(=O)NS(=O)(=O)OC[C@H]1O[C@@H](n2cnc3c(N)ncnc32)[C@H](O)[C@@H]1O | 1.56 µM (≈ 0.796 µg/mL) | 50 µM (≈ 25.5 µg/mL) | 50 µM | > 100 µM | > 100 µM | 9.7 µM
CCCCCCCCCCCCCCCCCCCC(=O)NS(=O)(=O)OC[C@H]1O[C@@H](n2cnc3c(N)ncnc32)[C@H](O)[C@@H]1O | > 100 µM | > 100 µM | > 100 µM |  |  | 0.1 µM
Nc1ncnc2c1ncn2[C@@H]1O[C@H](COS(=O)(=O)NC(=O)CCCCCCCCCCOc2ccc3ccccc3c2)[C@@H](O)[C@H]1O | > 50 µM |  |  | 20.4 µM | 1.88 µM | 
COc1cccc(OCCCCCCCCCCC(=O)NS(=O)(=O)OC[C@H]2O[C@@H](n3cnc4c(N)ncnc43)[C@H](O)[C@@H]2O)c1 | 25 µM (≈ 15.9 µg/mL) |  |  | > 100 µM | 1.7 µM | 
COc1ccc(OCCCCCCCCCCC(=O)NS(=O)(=O)OC[C@H]2O[C@@H](n3cnc4c(N)ncnc43)[C@H](O)[C@@H]2O)cc1 | > 50 µM |  |  | > 100 µM | 6.6 µM | 
Nc1ncnc2c1ncn2[C@@H]1O[C@H](COS(=O)(=O)NC(=O)CCCCCCCCCCCOc2ccccc2)[C@@H](O)[C@H]1O | 12.5 µM (≈ 7.76 µg/mL) |  |  | > 100 µM | 2.6 µM | 
Nc1ncnc2c1ncn2[C@@H]1O[C@H](COS(=O)(=O)NCCCCCCCCCCCOc2ccccc2)[C@@H](O)[C@H]1O | > 50 µM |  |  | > 100 µM | > 100 µM | 
CCCCCCCCCCCCCCCC(=O)NS(=O)(=O)OC[C@H]1O[C@@H](n2cnc3c(N)ncnc32)[C@H](O)[C@@H]1O | 6.25 µM (≈ 3.65 µg/mL) | 100 µM (≈ 58.5 µg/mL) | > 100 µM |  | 1 µM | 0.3 µM
[N-]=[N+]=NCCCCCCCCCCCC(=O)NS(=O)(=O)OC[C@H]1O[C@@H](n2cnc3c(N)ncnc32)[C@H](O)[C@@H]1O | 0.19 µM (≈ 0.108 µg/mL) | 12.5 µM (≈ 7.12 µg/mL) | 25 µM | > 100 µM | 28.5 µM | 5.6 µM
Nc1ncnc2c1ncn2[C@@H]1O[C@H](COS(=O)(=O)NC(=O)CCCCCCCCCCOc2ccccc2)[C@@H](O)[C@H]1O | 3.13 µM (≈ 1.9 µg/mL) | 50 µM (≈ 30.3 µg/mL) | 50 µM | > 100 µM | 0.71 µM | 2 µM
Nc1ncnc2c1ncn2[C@@H]1O[C@H](COS(=O)(=O)NC(=O)CCCCCCCCCCOc2ccc(F)cc2)[C@@H](O)[C@H]1O | 12.5 µM (≈ 7.81 µg/mL) |  |  | 11.4 µM | 0.3 µM | 
CCCCCC(=O)NS(=O)(=O)OC[C@H]1O[C@@H](n2cnc3c(N)ncnc32)[C@H](O)[C@@H]1O | 100 µM (≈ 44.4 µg/mL) | > 100 µM | > 100 µM | > 100 µM | > 100 µM | 48.6 µM
CCCCCC/C=C/CCCC(=O)NS(=O)(=O)OC[C@H]1O[C@@H](n2cnc3c(N)ncnc32)[C@H](O)[C@@H]1O | 100 µM (≈ 52.7 µg/mL) | > 100 µM | > 100 µM | > 100 µM | > 100 µM | 16.8 µM

— ChEMBL document CHEMBL4765357, “Development of small-molecule inhibitors of fatty acyl-AMP and fatty acyl-CoA ligases in Mycobacterium tuberculosis” (Eur J Med Chem, 2020)
